Experimental data reported in ChEMBL document CHEMBL4689842, “EUbOPEN Chemogenomics Library wave 1” (2021).

Tested on: HEK-293T
Assay: Multiplex assay against HEK293T;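 on Population Tubulin-Different-Phenotype (%): share of the cells with healthy nuclei that show this phenotype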
Assay type: toxicity, cell-based
Details: human
Summary of the method: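 Cells were classed with CellPathfinder machine-learning gating, first as Hoechst high-intensity objects or normal cells, then (normal cells) as healthy, pyknosed or fragmented nuclei, and finally (pyknosed cells) as mitotic or apoptotic. Staining of live cells at seeding used Hoechst33342, BioTracker Green Microtubule Cytoskeleton Dye, MitoTracker Red and Annexin V Alexa Fluor 680, with imaging on a CQ1 microscope at 37°C and 5% CO2 after compound addition. Tubulin, mitochondrial-mass and membrane-permeability phenotypes are per cents of healthy-nucleus cells.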

[1] = 12 h, 1 µM, compound concentration 1 uM, replicate 1
[2] = 12 h, 1 µM, compound concentration 1 uM, replicate 2
[3] = 12 h, 10 µM, compound concentration 10 uM, replicate 1
[4] = 12 h, 10 µM, compound concentration 10 uM, replicate 2
[5] = 24 h, 1 µM, compound concentration 1 uM, replicate 1
[6] = 24 h, 1 µM, compound concentration 1 uM, replicate 2
[7] = 24 h, 10 µM, compound concentration 10 uM, replicate 1
[8] = 24 h, 10 µM, compound concentration 10 uM, replicate 2
[9] = 48 h, 1 µM, compound concentration 1 uM, replicate 1
[10] = 48 h, 1 µM, compound concentration 1 uM, replicate 2
[11] = 48 h, 10 µM, compound concentration 10 uM, replicate 1
[12] = 48 h, 10 µM, compound concentration 10 uM, replicate 2

Cc1cn(-c2cc(NC(=O)c3ccc(C)c(Nc4nccc(-c5cccnc5)n4)c3)cc(C(F)(F)F)c2)cn1 [NILOTINIB]
Population Apoptotic (%) [1]: 65% | Population Fragmented Nuclei (%) [1]: 10% | Population Hoechst High Intensity Objects (%) [1]: 17% | Population Membrane Permeable-Phenotype (%) [1]: 2% | Population Mitochondria Different-Phenotype (%) [1]: 92% | Population Mitotic Cells (%) [1]: 34% | Population Normal (%) [1]: 82% | Population Pyknosed Nuclei (%) [1]: 51% | Population Tubulin-Different-Phenotype (%) [1]: 98% | Total Cell Count [1]: 215 | Population Apoptotic (%) [2]: 21% | Population Fragmented Nuclei (%) [2]: 7% | Population Healthy Nuclei (%) [2]: 37% | Population Hoechst High Intensity Objects (%) [2]: 6% | Population Membrane Permeable-Phenotype (%) [2]: 10% | Population Mitochondria Different-Phenotype (%) [2]: 10% | Population Mitotic Cells (%) [2]: 78% | Population Normal (%) [2]: 93% | Population Pyknosed Nuclei (%) [2]: 55% | Population Tubulin-Different-Phenotype (%) [2]: 15% | Total Cell Count [2]: 164 | Population Apoptotic (%) [3]: 91% | Population Fragmented Nuclei (%) [3]: 54% | Population Healthy Nuclei (%) [3]: 12% | Population Hoechst High Intensity Objects (%) [3]: 48% | Population Membrane Permeable-Phenotype (%) [3]: 6% | Population Mitochondria Different-Phenotype (%) [3]: 61% | Population Mitotic Cells (%) [3]: 8% | Population Normal (%) [3]: 51% | Population Pyknosed Nuclei (%) [3]: 32% | Population Tubulin-Different-Phenotype (%) [3]: 59% | Total Cell Count [3]: 738 | Population Apoptotic (%) [4]: 38% | Population Fragmented Nuclei (%) [4]: 9% | Population Healthy Nuclei (%) [4]: 32% | Population Hoechst High Intensity Objects (%) [4]: 3% | Population Membrane Permeable-Phenotype (%) [4]: 3% | Population Mitochondria Different-Phenotype (%) [4]: 71% | Population Mitotic Cells (%) [4]: 62% | Population Normal (%) [4]: 96% | Population Pyknosed Nuclei (%) [4]: 57% | Population Tubulin-Different-Phenotype (%) [4]: 80% | Total Cell Count [4]: 179 | Population Apoptotic (%) [5]: 69% | Population Fragmented Nuclei (%) [5]: 14% | Population Healthy Nuclei (%) [5]: 39% | Population Hoechst High Intensity Objects (%) [5]: 15% | Population Membrane Permeable-Phenotype (%) [5]: 1% | Population Mitochondria Different-Phenotype (%) [5]: 98% | Population Mitotic Cells (%) [5]: 30% | Population Normal (%) [5]: 84% | Population Pyknosed Nuclei (%) [5]: 46% | Population Tubulin-Different-Phenotype (%) [5]: 94% | Total Cell Count [5]: 213 | Population Apoptotic (%) [6]: 18% | Population Fragmented Nuclei (%) [6]: 7% | Population Healthy Nuclei (%) [6]: 56% | Population Hoechst High Intensity Objects (%) [6]: 4% | Population Membrane Permeable-Phenotype (%) [6]: 8% | Population Mitochondria Different-Phenotype (%) [6]: 23% | Population Mitotic Cells (%) [6]: 81% | Population Normal (%) [6]: 95% | Population Pyknosed Nuclei (%) [6]: 35% | Population Tubulin-Different-Phenotype (%) [6]: 38% | Total Cell Count [6]: 212 | Population Apoptotic (%) [7]: 87% | Population Fragmented Nuclei (%) [7]: 64% | Population Healthy Nuclei (%) [7]: 11% | Population Hoechst High Intensity Objects (%) [7]: 50% | Population Membrane Permeable-Phenotype (%) [7]: 1% | Population Mitochondria Different-Phenotype (%) [7]: 50% | Population Mitotic Cells (%) [7]: 12% | Population Normal (%) [7]: 49% | Population Pyknosed Nuclei (%) [7]: 24% | Population Tubulin-Different-Phenotype (%) [7]: 51% | Total Cell Count [7]: 958 | Population Apoptotic (%) [8]: 41% | Population Fragmented Nuclei (%) [8]: 5% | Population Healthy Nuclei (%) [8]: 57% | Population Hoechst High Intensity Objects (%) [8]: 2% | Population Membrane Permeable-Phenotype (%) [8]: 5% | Population Mitochondria Different-Phenotype (%) [8]: 68% | Population Mitotic Cells (%) [8]: 58% | Population Normal (%) [8]: 97% | Population Pyknosed Nuclei (%) [8]: 36% | Population Tubulin-Different-Phenotype (%) [8]: 85% | Total Cell Count [8]: 209 | Population Apoptotic (%) [9]: 64% | Population Fragmented Nuclei (%) [9]: 17% | Population Healthy Nuclei (%) [9]: 31% | Population Hoechst High Intensity Objects (%) [9]: 19% | Population Membrane Permeable-Phenotype (%) [9]: 1% | Population Mitochondria Different-Phenotype (%) [9]: 88% | Population Mitotic Cells (%) [9]: 36% | Population Normal (%) [9]: 80% | Population Pyknosed Nuclei (%) [9]: 50% | Population Tubulin-Different-Phenotype (%) [9]: 85% | Total Cell Count [9]: 244 | Population Apoptotic (%) [10]: 16% | Population Fragmented Nuclei (%) [10]: 4% | Population Healthy Nuclei (%) [10]: 80% | Population Hoechst High Intensity Objects (%) [10]: 3% | Population Membrane Permeable-Phenotype (%) [10]: 9% | Population Mitochondria Different-Phenotype (%) [10]: 9% | Population Mitotic Cells (%) [10]: 83% | Population Normal (%) [10]: 96% | Population Pyknosed Nuclei (%) [10]: 14% | Population Tubulin-Different-Phenotype (%) [10]: 38% | Total Cell Count [10]: 337 | Population Apoptotic (%) [11]: 84% | Population Fragmented Nuclei (%) [11]: 64% | Population Healthy Nuclei (%) [11]: 14% | Population Hoechst High Intensity Objects (%) [11]: 52% | Population Membrane Permeable-Phenotype (%) [11]: 0% | Population Mitochondria Different-Phenotype (%) [11]: 34% | Population Mitotic Cells (%) [11]: 15% | Population Normal (%) [11]: 47% | Population Pyknosed Nuclei (%) [11]: 20% | Population Tubulin-Different-Phenotype (%) [11]: 32% | Total Cell Count [11]: 1138 | Population Apoptotic (%) [12]: 41% | Population Fragmented Nuclei (%) [12]: 7% | Population Healthy Nuclei (%) [12]: 69% | Population Hoechst High Intensity Objects (%) [12]: 1% | Population Membrane Permeable-Phenotype (%) [12]: 1% | Population Mitochondria Different-Phenotype (%) [12]: 61% | Population Mitotic Cells (%) [12]: 58% | Population Normal (%) [12]: 98% | Population Pyknosed Nuclei (%) [12]: 23% | Population Tubulin-Different-Phenotype (%) [12]: 84% | Total Cell Count [12]: 290
